Results on 1 molecule are retold here after ChEMBL document CHEMBL2163325, “Discovery of phosphoinositide 3-kinases (PI3K) p110β isoform inhibitor 4-[2-hydroxyethyl(1-naphthylmethyl)amino]-6-[(2S)-2-methylmorpholin-4-yl]-1H-pyrimidin-2-one, an effective antithrombotic agent without associated bleeding and insulin resistance” (Bioorg Med Chem Lett, 2012).

One series addresses Cytochrome P450 2C9 (Homo sapiens, UniProt P11712). The series is described as follows: Inhibition of CYP2C9. The series is classed as ADME.
Series [1] concerns the target Phosphatidylinositol 4,5-bisphosphate 3-kinase catalytic subunit alpha isoform (Homo sapiens, UniProt P42336). Put plainly: Inhibition of human recombinant His6-tagged PI3K p110alpha expressed in baculovirus infected cells using DiC8-PI(4,5)P2 as substrate after 20 mins by AlphaScreen assay. On the technique in general: Bead proximity is the source of the signal in Alpha formats.

Series [2] deals with Phosphatidylinositol 4,5-bisphosphate 3-kinase catalytic subunit gamma isoform (Homo sapiens, UniProt P48736). The series is described as follows: Inhibition of human recombinant His6-tagged PI3K […] expressed in baculovirus infected cells using DiC8-PI(4,5)P2 as substrate after 20 mins by AlphaScreen assay.
In a further series the test system is Canis familiaris. Put plainly: Antithrombotic activity in Beagle dog assessed as concentration required to increase bleeding time by 2 fold at 15.8 to 591.8 ug/kg, iv administered as bolus infusion for 1 min followed by 8.7 to 378.7 ug/kg/min, iv administered as continuous infusion for 29 mins measured up to 15 mins. Type of series: functional, Canis lupus familiaris. In outline: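 Anaesthetized, intubated, ventilated beagles (N = 2). Femoral artery intima damaged and flow reduced to give cyclic flow reductions. Control period vehicle iv (30% cyclodextrin). Then 5 ascending 30-min periods, each a bolus over 1 min plus continuous infusion for 29 min. Tongue incision bleeding time from 15 min, capped at 15 min. Blood at 20 min for ex vivo aggregation and plasma level. EC50 fitted sigmoidally; EC_BT:2 from an exponential fit.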

The nature of series [3]: Lipophilicity, log D of the compound at pH 7.4 by HPLC analysis. Type of series: physicochemical. The following applies: buffer. An outline of the steps: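 LogD measured at pH 7.4 by HPLC.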
In series [4] the target is T1, A-type voltage-gated potassium channel KCND3 (Homo sapiens, UniProt Q9UK17).
T1 sequence (Q9UK17 whole entry): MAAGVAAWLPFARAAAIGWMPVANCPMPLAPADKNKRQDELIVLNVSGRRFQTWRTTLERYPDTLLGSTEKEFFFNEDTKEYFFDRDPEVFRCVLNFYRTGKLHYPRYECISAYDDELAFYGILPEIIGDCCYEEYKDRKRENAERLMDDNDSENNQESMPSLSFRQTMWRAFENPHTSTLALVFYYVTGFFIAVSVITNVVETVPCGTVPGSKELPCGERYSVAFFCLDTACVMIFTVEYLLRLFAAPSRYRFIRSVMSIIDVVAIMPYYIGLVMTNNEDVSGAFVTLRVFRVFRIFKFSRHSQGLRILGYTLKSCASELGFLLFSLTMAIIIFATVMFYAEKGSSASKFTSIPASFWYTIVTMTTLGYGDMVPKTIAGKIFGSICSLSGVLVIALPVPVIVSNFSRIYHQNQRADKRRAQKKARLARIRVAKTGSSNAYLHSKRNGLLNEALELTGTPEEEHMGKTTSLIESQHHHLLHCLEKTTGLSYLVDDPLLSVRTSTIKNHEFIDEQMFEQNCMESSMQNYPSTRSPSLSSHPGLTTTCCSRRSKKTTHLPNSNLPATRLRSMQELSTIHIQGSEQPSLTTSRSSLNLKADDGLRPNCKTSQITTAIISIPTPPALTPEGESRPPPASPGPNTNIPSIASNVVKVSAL
Put plainly: Inhibition of human KV4.3 expressed in CHO cells at 31.6 uM by patch clamp assay. Type of series: cell-based. On the technique in general: Patch clamp records ionic current or voltage across a cell membrane.

The target in series [5] is Voltage-dependent L-type calcium channel subunit alpha-1C (Homo sapiens, UniProt Q13936). Put plainly: Inhibition of human CaV1.2 expressed in CHO cells at 31.6 uM by patch clamp assay. The series is classed as cell-based.

By IC50 is commonly meant the concentration that gives 50% inhibition. The logD is the decadic logarithm of the distribution of all forms, ionised or not, between an organic phase and buffer at a given pH. Low readings indicate lower lipophilicity, high ones higher lipophilicity.

Sequence of Voltage-dependent L-type calcium channel subunit alpha-1C (Q13936 whole entry): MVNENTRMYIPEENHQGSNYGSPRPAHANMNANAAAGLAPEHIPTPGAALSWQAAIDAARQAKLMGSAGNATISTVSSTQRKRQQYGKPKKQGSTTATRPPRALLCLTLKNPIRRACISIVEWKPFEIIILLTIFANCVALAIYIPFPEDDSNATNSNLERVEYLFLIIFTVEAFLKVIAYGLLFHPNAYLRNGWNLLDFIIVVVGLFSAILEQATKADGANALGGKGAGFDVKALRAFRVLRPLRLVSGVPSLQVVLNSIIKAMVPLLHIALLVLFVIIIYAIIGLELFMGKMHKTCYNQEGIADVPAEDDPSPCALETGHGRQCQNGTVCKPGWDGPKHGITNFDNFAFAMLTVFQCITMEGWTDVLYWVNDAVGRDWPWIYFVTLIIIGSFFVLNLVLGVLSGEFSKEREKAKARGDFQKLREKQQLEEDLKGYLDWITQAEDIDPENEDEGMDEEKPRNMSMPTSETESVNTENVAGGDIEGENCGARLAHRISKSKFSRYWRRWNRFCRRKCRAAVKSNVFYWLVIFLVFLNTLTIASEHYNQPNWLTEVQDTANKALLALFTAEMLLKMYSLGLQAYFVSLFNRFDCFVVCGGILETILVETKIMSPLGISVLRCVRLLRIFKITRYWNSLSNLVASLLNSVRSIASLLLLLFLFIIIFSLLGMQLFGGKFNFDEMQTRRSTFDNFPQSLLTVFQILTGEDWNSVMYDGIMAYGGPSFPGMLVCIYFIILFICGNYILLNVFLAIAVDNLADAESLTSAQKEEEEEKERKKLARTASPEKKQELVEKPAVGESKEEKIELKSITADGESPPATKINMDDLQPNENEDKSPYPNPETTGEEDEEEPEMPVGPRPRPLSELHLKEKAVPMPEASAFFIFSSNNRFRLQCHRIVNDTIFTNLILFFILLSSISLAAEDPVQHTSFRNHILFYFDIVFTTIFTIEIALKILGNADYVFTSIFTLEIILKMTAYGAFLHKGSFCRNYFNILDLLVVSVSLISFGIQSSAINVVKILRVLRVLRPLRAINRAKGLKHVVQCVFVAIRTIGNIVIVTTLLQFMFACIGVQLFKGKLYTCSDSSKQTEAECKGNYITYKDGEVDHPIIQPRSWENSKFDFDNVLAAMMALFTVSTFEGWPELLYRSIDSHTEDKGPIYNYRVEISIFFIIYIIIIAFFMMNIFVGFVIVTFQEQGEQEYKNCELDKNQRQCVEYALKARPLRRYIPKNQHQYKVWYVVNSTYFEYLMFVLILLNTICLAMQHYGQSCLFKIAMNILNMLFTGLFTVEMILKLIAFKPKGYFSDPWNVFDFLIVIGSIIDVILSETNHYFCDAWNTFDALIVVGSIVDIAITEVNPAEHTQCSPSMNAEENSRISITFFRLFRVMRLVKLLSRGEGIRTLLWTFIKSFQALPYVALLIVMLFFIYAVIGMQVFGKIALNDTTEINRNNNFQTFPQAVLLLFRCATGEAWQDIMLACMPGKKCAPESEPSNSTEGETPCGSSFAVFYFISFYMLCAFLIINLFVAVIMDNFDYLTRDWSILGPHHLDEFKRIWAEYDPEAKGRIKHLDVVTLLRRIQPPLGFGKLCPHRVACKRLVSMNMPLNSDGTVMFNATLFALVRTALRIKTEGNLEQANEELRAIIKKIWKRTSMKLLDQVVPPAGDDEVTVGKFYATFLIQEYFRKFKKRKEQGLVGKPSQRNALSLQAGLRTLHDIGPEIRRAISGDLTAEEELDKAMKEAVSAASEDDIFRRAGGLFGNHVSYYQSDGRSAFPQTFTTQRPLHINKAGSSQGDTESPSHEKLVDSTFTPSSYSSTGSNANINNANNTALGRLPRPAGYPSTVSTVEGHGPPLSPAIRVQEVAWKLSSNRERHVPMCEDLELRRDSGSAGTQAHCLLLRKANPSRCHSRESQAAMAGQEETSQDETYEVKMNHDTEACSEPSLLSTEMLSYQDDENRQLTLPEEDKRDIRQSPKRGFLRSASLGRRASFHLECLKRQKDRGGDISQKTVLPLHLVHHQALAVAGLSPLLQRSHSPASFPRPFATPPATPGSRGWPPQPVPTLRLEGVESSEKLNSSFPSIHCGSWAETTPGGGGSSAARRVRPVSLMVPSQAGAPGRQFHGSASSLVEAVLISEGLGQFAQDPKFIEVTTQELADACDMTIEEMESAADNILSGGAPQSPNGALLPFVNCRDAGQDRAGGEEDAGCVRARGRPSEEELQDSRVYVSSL
Sequence of Phosphatidylinositol 4,5-bisphosphate 3-kinase catalytic subunit alpha isoform (P42336 whole entry, canonical isoform): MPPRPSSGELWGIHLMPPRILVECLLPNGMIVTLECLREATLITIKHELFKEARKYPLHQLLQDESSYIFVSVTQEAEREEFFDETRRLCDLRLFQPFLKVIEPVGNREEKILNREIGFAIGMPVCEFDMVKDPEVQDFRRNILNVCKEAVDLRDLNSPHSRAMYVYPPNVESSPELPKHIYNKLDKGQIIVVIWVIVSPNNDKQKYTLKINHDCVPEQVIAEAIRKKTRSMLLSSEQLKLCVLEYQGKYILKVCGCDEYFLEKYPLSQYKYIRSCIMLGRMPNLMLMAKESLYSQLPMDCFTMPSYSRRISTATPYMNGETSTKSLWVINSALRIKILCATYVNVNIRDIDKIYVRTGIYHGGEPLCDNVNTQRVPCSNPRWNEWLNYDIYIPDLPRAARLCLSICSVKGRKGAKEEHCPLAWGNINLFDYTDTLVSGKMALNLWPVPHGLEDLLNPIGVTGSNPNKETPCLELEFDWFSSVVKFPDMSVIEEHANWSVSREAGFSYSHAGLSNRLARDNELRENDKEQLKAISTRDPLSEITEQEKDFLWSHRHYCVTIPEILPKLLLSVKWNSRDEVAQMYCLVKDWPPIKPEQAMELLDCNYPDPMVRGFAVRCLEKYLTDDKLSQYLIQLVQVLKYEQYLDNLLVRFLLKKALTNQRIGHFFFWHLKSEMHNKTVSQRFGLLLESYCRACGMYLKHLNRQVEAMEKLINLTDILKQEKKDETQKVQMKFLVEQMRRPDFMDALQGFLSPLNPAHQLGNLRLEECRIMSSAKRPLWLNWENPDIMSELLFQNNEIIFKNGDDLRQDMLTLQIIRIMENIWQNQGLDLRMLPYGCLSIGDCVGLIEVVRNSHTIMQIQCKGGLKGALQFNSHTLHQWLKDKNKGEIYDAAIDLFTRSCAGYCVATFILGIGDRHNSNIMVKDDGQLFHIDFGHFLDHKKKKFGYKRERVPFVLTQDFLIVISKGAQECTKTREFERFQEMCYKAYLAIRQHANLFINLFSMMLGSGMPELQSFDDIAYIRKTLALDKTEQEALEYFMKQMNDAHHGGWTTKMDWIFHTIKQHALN
Sequence of Cytochrome P450 2C9 (P11712 whole entry, canonical isoform): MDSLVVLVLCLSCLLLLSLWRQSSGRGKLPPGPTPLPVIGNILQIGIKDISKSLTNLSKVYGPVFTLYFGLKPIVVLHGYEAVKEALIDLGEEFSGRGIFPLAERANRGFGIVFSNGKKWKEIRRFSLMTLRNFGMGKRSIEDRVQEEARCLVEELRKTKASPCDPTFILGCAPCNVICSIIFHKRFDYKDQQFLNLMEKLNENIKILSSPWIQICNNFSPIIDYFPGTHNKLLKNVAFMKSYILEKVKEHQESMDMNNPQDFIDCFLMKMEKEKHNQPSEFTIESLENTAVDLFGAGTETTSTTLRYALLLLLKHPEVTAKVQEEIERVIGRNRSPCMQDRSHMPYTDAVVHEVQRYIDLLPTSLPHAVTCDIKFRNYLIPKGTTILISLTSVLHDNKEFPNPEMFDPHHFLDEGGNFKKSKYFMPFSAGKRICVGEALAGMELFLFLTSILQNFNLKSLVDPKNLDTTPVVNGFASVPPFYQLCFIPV
Sequence of Phosphatidylinositol 4,5-bisphosphate 3-kinase catalytic subunit gamma isoform (P48736 whole entry, the tested form may be a part, canonical isoform): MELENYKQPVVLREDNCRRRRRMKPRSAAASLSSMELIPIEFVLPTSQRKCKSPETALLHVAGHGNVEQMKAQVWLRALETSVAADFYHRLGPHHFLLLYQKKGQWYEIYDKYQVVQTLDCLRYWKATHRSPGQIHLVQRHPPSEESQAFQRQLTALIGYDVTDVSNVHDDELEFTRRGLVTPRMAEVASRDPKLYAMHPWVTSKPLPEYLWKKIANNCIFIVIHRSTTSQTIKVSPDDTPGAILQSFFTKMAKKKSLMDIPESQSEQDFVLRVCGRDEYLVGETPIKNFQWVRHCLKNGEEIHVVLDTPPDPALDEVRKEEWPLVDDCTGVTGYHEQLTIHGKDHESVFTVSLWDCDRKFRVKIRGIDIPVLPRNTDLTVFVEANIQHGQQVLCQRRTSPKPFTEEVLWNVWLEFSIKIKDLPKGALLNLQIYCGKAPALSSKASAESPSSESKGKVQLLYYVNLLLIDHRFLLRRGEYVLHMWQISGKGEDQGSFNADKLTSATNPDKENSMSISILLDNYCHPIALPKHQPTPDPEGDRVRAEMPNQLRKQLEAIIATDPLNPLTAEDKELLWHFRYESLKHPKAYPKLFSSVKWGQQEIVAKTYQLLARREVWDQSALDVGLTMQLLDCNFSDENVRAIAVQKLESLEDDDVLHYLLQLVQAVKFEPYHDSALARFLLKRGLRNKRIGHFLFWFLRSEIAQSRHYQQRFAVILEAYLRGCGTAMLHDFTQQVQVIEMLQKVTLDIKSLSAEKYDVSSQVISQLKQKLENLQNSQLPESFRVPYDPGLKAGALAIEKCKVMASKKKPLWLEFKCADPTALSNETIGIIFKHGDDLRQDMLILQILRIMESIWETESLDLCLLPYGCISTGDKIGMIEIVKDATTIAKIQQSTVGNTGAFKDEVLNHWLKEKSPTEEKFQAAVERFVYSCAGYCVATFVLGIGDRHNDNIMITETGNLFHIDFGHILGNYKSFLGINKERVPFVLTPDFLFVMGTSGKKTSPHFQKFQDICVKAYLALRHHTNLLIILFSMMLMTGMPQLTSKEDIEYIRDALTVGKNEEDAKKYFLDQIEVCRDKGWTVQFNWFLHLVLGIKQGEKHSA

Take `C[C@H]1CN(c2cc(N(CCO)Cc3cccc4ccccc34)[nH]c(=O)n2)CCO1`: the figures for the IC50 (at Cytochrome P450 2C9; in series [1]; in series [2]) were 4 µM, 27.2 µM and 97.4 µM, respectively. Besides, the Activity in the series with Canis familiaris was determined as 14.8 µM. The molecule further had a log distribution coefficient (logD) in series [3] of 1.9. Besides, the “inhibition (INH)” value in series [4] and in series [5] was “Not Active” throughout.
